# Experimental data taken from the M2OR odorant receptor database.
# What was measured:
# Details in all cases: stereoisomer not certain
# UniProt Q8VH21 = target: T1, UniProt Q8VH21
# T1 sequence (whole entry): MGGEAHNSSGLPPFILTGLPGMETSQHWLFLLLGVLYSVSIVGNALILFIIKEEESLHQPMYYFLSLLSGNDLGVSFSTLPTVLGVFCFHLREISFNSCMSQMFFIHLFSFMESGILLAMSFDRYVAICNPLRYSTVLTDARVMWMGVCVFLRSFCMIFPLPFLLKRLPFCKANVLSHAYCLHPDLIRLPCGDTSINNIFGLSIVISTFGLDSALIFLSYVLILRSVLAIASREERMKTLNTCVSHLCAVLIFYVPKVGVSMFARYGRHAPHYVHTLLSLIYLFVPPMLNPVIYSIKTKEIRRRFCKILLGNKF
# Outline: (§1)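 Whether a receptor–molecule pair is responsive (active) rests on the original authors' judgment that its measured signal was statistically different from baseline. Pairs without that judgment are non-responsive (inactive). Sources used varied assay methods, commonly transient luciferase assays in mammalian cell lines.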
# UniProt Q924H8 = target: T2, UniProt Q924H8
# T2 sequence (whole entry): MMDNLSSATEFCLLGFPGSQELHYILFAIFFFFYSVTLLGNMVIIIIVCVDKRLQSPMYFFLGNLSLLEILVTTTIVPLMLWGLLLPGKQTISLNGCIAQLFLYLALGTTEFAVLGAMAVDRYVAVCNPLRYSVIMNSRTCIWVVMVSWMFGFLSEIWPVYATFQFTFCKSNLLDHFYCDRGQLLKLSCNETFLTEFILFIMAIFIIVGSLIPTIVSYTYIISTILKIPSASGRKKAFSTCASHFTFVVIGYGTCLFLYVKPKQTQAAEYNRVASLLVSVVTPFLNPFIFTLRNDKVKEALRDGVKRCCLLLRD
# Outline: as §1
# UniProt Q9EPN9 = target: T3, UniProt Q9EPN9
# T3 sequence (whole entry): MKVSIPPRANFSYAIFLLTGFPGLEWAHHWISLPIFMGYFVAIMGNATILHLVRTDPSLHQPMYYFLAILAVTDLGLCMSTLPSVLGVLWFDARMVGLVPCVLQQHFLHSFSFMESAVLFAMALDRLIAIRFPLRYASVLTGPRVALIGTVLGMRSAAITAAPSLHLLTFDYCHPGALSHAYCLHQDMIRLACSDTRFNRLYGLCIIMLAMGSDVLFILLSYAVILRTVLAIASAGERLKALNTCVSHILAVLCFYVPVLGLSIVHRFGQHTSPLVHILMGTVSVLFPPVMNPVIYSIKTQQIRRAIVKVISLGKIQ
# Outline: as §1
# UniProt Q9R0K2 = target: UniProt Q9R0K2
# UniProt Q9R0K2, sequence (Q9R0K2 as listed by the source): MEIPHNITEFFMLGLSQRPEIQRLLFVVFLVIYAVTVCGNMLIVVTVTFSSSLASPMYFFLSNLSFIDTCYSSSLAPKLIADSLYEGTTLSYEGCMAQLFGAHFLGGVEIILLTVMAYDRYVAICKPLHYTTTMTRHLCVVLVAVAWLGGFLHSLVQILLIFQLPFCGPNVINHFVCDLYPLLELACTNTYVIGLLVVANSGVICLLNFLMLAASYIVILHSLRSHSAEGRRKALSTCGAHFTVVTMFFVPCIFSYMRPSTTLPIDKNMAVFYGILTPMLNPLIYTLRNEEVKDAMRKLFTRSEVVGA
# Outline: as §1
# UniProt Q9WU86 = target: T4, UniProt Q9WU86
# T4 sequence (whole entry): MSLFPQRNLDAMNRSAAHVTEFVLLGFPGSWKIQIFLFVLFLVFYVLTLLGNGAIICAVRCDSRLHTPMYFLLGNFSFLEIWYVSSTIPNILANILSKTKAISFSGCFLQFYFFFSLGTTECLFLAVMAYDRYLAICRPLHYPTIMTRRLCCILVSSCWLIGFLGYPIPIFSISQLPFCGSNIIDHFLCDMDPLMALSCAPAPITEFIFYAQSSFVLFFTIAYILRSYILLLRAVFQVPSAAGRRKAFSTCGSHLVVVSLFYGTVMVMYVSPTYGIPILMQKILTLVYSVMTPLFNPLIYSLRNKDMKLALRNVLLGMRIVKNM
# Outline: as §1
# UniProt Q9WVD9 = target: UniProt Q9WVD9
# UniProt Q9WVD9, sequence (Q9WVD9 as listed by the source): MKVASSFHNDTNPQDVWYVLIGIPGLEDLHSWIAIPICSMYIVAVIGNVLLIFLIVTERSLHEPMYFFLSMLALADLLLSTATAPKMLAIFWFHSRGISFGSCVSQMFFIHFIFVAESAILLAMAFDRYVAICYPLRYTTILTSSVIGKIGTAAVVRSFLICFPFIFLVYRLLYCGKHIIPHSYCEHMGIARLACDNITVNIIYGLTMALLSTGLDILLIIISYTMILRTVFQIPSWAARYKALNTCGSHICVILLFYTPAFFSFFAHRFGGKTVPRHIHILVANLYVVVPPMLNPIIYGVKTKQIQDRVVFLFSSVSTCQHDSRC
# Outline: as §1
# UniProt Q9WVN5 = target: T5, UniProt Q9WVN5
# T5 sequence (whole entry): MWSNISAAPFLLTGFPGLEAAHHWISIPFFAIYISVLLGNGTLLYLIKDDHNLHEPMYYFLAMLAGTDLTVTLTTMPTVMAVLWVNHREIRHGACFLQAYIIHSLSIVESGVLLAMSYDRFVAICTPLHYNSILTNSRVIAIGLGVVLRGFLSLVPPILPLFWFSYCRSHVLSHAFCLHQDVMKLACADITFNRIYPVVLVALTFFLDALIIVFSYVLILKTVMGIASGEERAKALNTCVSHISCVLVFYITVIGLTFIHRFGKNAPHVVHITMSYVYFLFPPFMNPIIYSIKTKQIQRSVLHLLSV
# Outline: as §1
# UniProt Q99NH4 = target: UniProt Q99NH4
# UniProt Q99NH4, sequence (Q99NH4 as listed by the source): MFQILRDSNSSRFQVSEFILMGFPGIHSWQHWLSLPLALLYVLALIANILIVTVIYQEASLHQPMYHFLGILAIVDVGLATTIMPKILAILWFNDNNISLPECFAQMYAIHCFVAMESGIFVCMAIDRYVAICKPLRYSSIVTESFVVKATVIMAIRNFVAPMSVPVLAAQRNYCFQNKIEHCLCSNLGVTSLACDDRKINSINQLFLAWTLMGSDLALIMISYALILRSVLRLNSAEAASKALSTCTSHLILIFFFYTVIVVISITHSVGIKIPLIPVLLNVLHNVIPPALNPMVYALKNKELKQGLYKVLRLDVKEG
# Outline: as §1
# UniProt Q920P1 = target: T6, UniProt Q920P1
# T6 sequence (whole entry): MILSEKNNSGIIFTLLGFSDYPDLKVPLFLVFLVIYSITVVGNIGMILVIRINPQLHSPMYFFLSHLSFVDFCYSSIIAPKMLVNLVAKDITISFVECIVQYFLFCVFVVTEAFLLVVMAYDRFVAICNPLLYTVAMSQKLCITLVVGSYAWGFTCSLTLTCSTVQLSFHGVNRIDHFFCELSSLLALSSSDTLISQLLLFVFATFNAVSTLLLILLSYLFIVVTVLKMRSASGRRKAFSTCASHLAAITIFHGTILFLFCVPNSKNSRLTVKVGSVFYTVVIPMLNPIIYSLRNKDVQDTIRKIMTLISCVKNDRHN
# Outline: as §1
# UniProt Q920P2 = target: T7, UniProt Q920P2
# T7 sequence (whole entry): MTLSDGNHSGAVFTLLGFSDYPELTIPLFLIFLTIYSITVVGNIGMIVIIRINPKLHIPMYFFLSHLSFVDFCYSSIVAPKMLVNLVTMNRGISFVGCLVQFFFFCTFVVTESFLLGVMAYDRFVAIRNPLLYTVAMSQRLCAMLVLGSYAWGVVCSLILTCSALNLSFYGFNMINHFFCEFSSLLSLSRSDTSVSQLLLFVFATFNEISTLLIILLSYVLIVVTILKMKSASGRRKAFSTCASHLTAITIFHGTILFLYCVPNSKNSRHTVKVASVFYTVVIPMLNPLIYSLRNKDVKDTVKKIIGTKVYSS
# Outline: as §1
# UniProt Q924X8 = target: UniProt Q924X8
# UniProt Q924X8, sequence (Q924X8 as listed by the source): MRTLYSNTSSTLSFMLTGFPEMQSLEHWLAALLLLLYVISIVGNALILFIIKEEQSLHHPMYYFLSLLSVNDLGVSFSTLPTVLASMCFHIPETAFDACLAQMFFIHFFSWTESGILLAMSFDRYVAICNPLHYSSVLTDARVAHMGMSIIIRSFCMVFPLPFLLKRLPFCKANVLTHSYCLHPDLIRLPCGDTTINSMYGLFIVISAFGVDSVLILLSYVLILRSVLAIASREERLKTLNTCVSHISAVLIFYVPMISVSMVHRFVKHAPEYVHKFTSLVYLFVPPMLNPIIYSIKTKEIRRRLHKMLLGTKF
# Outline: as §1
# UniProt Q9WU94 = target: UniProt Q9WU94
# UniProt Q9WU94, sequence (Q9WU94 as listed by the source): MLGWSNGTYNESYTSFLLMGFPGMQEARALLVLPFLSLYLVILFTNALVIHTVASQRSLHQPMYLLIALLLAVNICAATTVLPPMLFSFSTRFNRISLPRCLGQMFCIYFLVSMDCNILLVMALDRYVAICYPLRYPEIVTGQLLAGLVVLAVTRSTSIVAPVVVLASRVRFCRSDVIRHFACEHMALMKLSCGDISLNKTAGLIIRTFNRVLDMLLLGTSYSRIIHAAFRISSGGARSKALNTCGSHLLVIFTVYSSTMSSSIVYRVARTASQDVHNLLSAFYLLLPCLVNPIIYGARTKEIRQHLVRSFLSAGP
# Outline: as §1
# UniProt Q9WVD7 = target: UniProt Q9WVD7
# UniProt Q9WVD7, sequence (Q9WVD7 as listed by the source): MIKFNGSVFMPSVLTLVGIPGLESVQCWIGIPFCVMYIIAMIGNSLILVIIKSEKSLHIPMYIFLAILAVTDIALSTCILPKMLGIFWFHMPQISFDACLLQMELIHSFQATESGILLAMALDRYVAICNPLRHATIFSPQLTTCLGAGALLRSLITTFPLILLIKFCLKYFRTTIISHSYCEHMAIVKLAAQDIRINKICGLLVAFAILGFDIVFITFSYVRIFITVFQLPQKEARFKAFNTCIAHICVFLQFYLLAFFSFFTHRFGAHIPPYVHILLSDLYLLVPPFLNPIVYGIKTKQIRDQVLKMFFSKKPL
# Outline: as §1
# 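Also: active if original authors judged signal statistically different from baseline.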
smiles,measurement,setting,value
C=CCOC(=O)Cc1ccccc1,odorant receptor agonist call,UniProt Q8VH21,inactive
same,odorant receptor agonist call,UniProt Q924H8,inactive
same,odorant receptor agonist call,UniProt Q9EPN9,active
same,odorant receptor agonist call,UniProt Q9R0K2,active
same,odorant receptor agonist call,UniProt Q9WU86,inactive
same,odorant receptor agonist call,UniProt Q9WVD9,inactive
same,odorant receptor agonist call,UniProt Q9WVN5,active
Cc1ccc(OC(=O)Cc2ccccc2)cc1,odorant receptor agonist call,UniProt Q8VH21,inactive
same,odorant receptor agonist call,UniProt Q924H8,inactive
CC(C=O)Cc1ccc2c(c1)OCO2 (stereo unspecified),odorant receptor agonist call,UniProt Q8VH21,inactive
same,odorant receptor agonist call,UniProt Q924H8,inactive
O=c1cc(O)c2ccccc2o1,odorant receptor agonist call,UniProt Q8VH21,inactive
same,odorant receptor agonist call,UniProt Q924H8,inactive
same,odorant receptor agonist call,UniProt Q9EPN9,inactive
same,odorant receptor agonist call,UniProt Q9R0K2,inactive
same,odorant receptor agonist call,UniProt Q9WU86,inactive
same,odorant receptor agonist call,UniProt Q9WVD9,inactive
same,odorant receptor agonist call,UniProt Q9WVN5,inactive
CCCCC(Br)C(=O)O (stereo unspecified),odorant receptor agonist call,UniProt Q8VH21,inactive
same,odorant receptor agonist call,UniProt Q924H8,inactive
same,odorant receptor agonist call,UniProt Q99NH4,active
O=Cc1ccc2c(c1)OCO2,odorant receptor agonist call,UniProt Q8VH21,inactive
same,odorant receptor agonist call,UniProt Q920P1,inactive
same,odorant receptor agonist call,UniProt Q920P2,inactive
same,odorant receptor agonist call,UniProt Q924H8,inactive
C=CCc1ccc2c(c1)OCO2,odorant receptor agonist call,UniProt Q920P1,inactive
same,odorant receptor agonist call,UniProt Q920P2,inactive
c1ccncc1,odorant receptor agonist call,UniProt Q920P1,inactive
same,odorant receptor agonist call,UniProt Q920P2,inactive
C=C(C)C1CC=C(C=O)CC1 (stereo unspecified),odorant receptor agonist call,UniProt Q8VH21,inactive
same,odorant receptor agonist call,UniProt Q924H8,inactive
O=C(O)CCCCCCCBr,odorant receptor agonist call,UniProt Q924X8,active
same,odorant receptor agonist call,UniProt Q99NH4,active
same,odorant receptor agonist call,UniProt Q9WU94,inactive
same,odorant receptor agonist call,UniProt Q9WVD7,active
CCCCCCC(Br)C(=O)O (stereo unspecified),odorant receptor agonist call,UniProt Q8VH21,inactive
same,odorant receptor agonist call,UniProt Q924H8,inactive
COc1ccc(C=O)cc1,odorant receptor agonist call,UniProt Q8VH21,inactive
same,odorant receptor agonist call,UniProt Q924H8,inactive
CSSC,odorant receptor agonist call,UniProt Q8VH21,inactive
same,odorant receptor agonist call,UniProt Q924H8,inactive
OCc1ccc2c(c1)OCO2,odorant receptor agonist call,UniProt Q8VH21,inactive
same,odorant receptor agonist call,UniProt Q924H8,inactive
O=Cc1ccccc1,odorant receptor agonist call,UniProt Q8VH21,active
same,odorant receptor agonist call,UniProt Q924H8,inactive
Oc1ccccc1Br,odorant receptor agonist call,UniProt Q8VH21,inactive
same,odorant receptor agonist call,UniProt Q924H8,inactive
CCC1CCC(=O)O1 (stereo unspecified),odorant receptor agonist call,UniProt Q9EPN9,inactive
same,odorant receptor agonist call,UniProt Q9R0K2,inactive
same,odorant receptor agonist call,UniProt Q9WU86,inactive
same,odorant receptor agonist call,UniProt Q9WVD9,inactive
same,odorant receptor agonist call,UniProt Q9WVN5,inactive
O=CC=Cc1ccccc1,odorant receptor agonist call,UniProt Q8VH21,inactive
same,odorant receptor agonist call,UniProt Q924H8,inactive
C=CCc1ccccc1,odorant receptor agonist call,UniProt Q920P1,inactive
same,odorant receptor agonist call,UniProt Q920P2,inactive
same,odorant receptor agonist call,UniProt Q9EPN9,inactive
same,odorant receptor agonist call,UniProt Q9R0K2,inactive
same,odorant receptor agonist call,UniProt Q9WU86,active
same,odorant receptor agonist call,UniProt Q9WVD9,inactive
same,odorant receptor agonist call,UniProt Q9WVN5,inactive
